Experimental data published in ChEMBL document CHEMBL5058577, “EUbOPEN Chemogenomics Library 2 (Multiplex)” (2022).

Tested on: Fibroblast
Experiment: Multiplex assay against human fibroblast
Type: toxicity, cell-based
In short: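 Live cells carried four stains from seeding: Hoechst33342, BioTracker Green Microtubule Cytoskeleton Dye, MitoTracker Red and Annexin V Alexa Fluor 680. They were imaged on a CQ1 microscope at 37°C and 5% CO2 after compound addition. Using CellPathfinder machine-learning gating, cells were split into Hoechst high-intensity objects or normal cells, normal cells into healthy, pyknosed or fragmented nuclei, and pyknosed cells into mitotic or apoptotic; tubulin, mitochondrial-mass and membrane-permeability phenotypes are per cents of healthy-nucleus cells.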

[1] = 12 h, 1 µM, compound concentration 1 uM, replicate 1
[2] = 12 h, 1 µM, compound concentration 1 uM, replicate 2
[3] = 12 h, 10 µM, compound concentration 10 uM, replicate 1
[4] = 12 h, 10 µM, compound concentration 10 uM, replicate 2
[5] = 24 h, 1 µM, compound concentration 1 uM, replicate 1
[6] = 24 h, 1 µM, compound concentration 1 uM, replicate 2
[7] = 24 h, 10 µM, compound concentration 10 uM, replicate 1
[8] = 24 h, 10 µM, compound concentration 10 uM, replicate 2
[9] = 48 h, 1 µM, compound concentration 1 uM, replicate 1
[10] = 48 h, 1 µM, compound concentration 1 uM, replicate 2
[11] = 48 h, 10 µM, compound concentration 10 uM, replicate 1
[12] = 48 h, 10 µM, compound concentration 10 uM, replicate 2

## Cc1ccc(OCC(O)C(C)NC(C)C)c2c1CCC2.Cl (stereo unspecified)
[1]
  Population Apoptotic (%): 36%
  Population Fragmented Nuclei (%): 10%
  Population Healthy Nuclei (%): 68%
  Population Hoechst High Intensity Objects (%): 0%
  Population Membrane Permeable-Phenotype (%): 0%
  Population Mitochondria Different-Phenotype (%): 3%
  Population Mitotic Cells (%): 63%
  Population Normal (%): 99%
  Population Pyknosed Nuclei (%): 20%
  Population Tubulin-Different-Phenotype (%): 26%
  Total Cell Count: 159
[2]
  Population Apoptotic (%): 28%
  Population Fragmented Nuclei (%): 17%
  Population Healthy Nuclei (%): 55%
  Population Hoechst High Intensity Objects (%): 9%
  Population Membrane Permeable-Phenotype (%): 4%
  Population Mitochondria Different-Phenotype (%): 7%
  Population Mitotic Cells (%): 71%
  Population Normal (%): 90%
  Population Pyknosed Nuclei (%): 27%
  Population Tubulin-Different-Phenotype (%): 50%
  Total Cell Count: 210
[3]
  Population Apoptotic (%): 47%
  Population Fragmented Nuclei (%): 39%
  Population Healthy Nuclei (%): 47%
  Population Hoechst High Intensity Objects (%): 1%
  Population Membrane Permeable-Phenotype (%): 0%
  Population Mitochondria Different-Phenotype (%): 12%
  Population Mitotic Cells (%): 52%
  Population Normal (%): 98%
  Population Pyknosed Nuclei (%): 12%
  Population Tubulin-Different-Phenotype (%): 52%
  Total Cell Count: 138
[4]
  Population Apoptotic (%): 25%
  Population Fragmented Nuclei (%): 33%
  Population Healthy Nuclei (%): 50%
  Population Hoechst High Intensity Objects (%): 2%
  Population Membrane Permeable-Phenotype (%): 7%
  Population Mitochondria Different-Phenotype (%): 17%
  Population Mitotic Cells (%): 74%
  Population Normal (%): 97%
  Population Pyknosed Nuclei (%): 16%
  Population Tubulin-Different-Phenotype (%): 54%
  Total Cell Count: 168
[5]
  Population Apoptotic (%): 57%
  Population Fragmented Nuclei (%): 11%
  Population Healthy Nuclei (%): 74%
  Population Hoechst High Intensity Objects (%): 0%
  Population Membrane Permeable-Phenotype (%): 4%
  Population Mitochondria Different-Phenotype (%): 5%
  Population Mitotic Cells (%): 42%
  Population Normal (%): 100%
  Population Pyknosed Nuclei (%): 13%
  Population Tubulin-Different-Phenotype (%): 30%
  Total Cell Count: 154
[6]
  Population Apoptotic (%): 20%
  Population Fragmented Nuclei (%): 27%
  Population Healthy Nuclei (%): 46%
  Population Hoechst High Intensity Objects (%): 15%
  Population Membrane Permeable-Phenotype (%): 1%
  Population Mitochondria Different-Phenotype (%): 8%
  Population Mitotic Cells (%): 80%
  Population Normal (%): 84%
  Population Pyknosed Nuclei (%): 26%
  Population Tubulin-Different-Phenotype (%): 52%
  Total Cell Count: 201
[7]
  Population Apoptotic (%): 35%
  Population Fragmented Nuclei (%): 39%
  Population Healthy Nuclei (%): 49%
  Population Hoechst High Intensity Objects (%): 1%
  Population Membrane Permeable-Phenotype (%): 1%
  Population Mitochondria Different-Phenotype (%): 13%
  Population Mitotic Cells (%): 64%
  Population Normal (%): 98%
  Population Pyknosed Nuclei (%): 11%
  Population Tubulin-Different-Phenotype (%): 63%
  Total Cell Count: 151
[8]
  Population Apoptotic (%): 36%
  Population Fragmented Nuclei (%): 35%
  Population Healthy Nuclei (%): 50%
  Population Hoechst High Intensity Objects (%): 5%
  Population Membrane Permeable-Phenotype (%): 4%
  Population Mitochondria Different-Phenotype (%): 14%
  Population Mitotic Cells (%): 63%
  Population Normal (%): 94%
  Population Pyknosed Nuclei (%): 13%
  Population Tubulin-Different-Phenotype (%): 65%
  Total Cell Count: 168
[9]
  Population Apoptotic (%): 64%
  Population Fragmented Nuclei (%): 16%
  Population Healthy Nuclei (%): 71%
  Population Hoechst High Intensity Objects (%): 4%
  Population Membrane Permeable-Phenotype (%): 0%
  Population Mitochondria Different-Phenotype (%): 1%
  Population Mitotic Cells (%): 35%
  Population Normal (%): 95%
  Population Pyknosed Nuclei (%): 11%
  Population Tubulin-Different-Phenotype (%): 23%
  Total Cell Count: 155
[10]
  Population Apoptotic (%): 34%
  Population Fragmented Nuclei (%): 37%
  Population Healthy Nuclei (%): 42%
  Population Hoechst High Intensity Objects (%): 11%
  Population Membrane Permeable-Phenotype (%): 5%
  Population Mitochondria Different-Phenotype (%): 8%
  Population Mitotic Cells (%): 65%
  Population Normal (%): 88%
  Population Pyknosed Nuclei (%): 20%
  Population Tubulin-Different-Phenotype (%): 60%
  Total Cell Count: 196
[11]
  Population Apoptotic (%): 71%
  Population Fragmented Nuclei (%): 35%
  Population Healthy Nuclei (%): 50%
  Population Hoechst High Intensity Objects (%): 1%
  Population Membrane Permeable-Phenotype (%): 0%
  Population Mitochondria Different-Phenotype (%): 9%
  Population Mitotic Cells (%): 28%
  Population Normal (%): 98%
  Population Pyknosed Nuclei (%): 13%
  Population Tubulin-Different-Phenotype (%): 68%
  Total Cell Count: 155
[12]
  Population Apoptotic (%): 60%
  Population Fragmented Nuclei (%): 39%
  Population Hoechst High Intensity Objects (%): 7%
  Population Membrane Permeable-Phenotype (%): 5%
  Population Mitochondria Different-Phenotype (%): 10%
  Population Mitotic Cells (%): 40%
  Population Normal (%): 92%
  Population Pyknosed Nuclei (%): 10%
  Population Tubulin-Different-Phenotype (%): 63%
  Total Cell Count: 157
